Legend:
Cytochrome P450 2D6 = Cytochrome P450 2D6 (Homo sapiens, UniProt P10635); test: Inhibition of CYP2D6 (unknown origin); assay type: ADME
[1] = Half life in mouse liver microsomes; assay type: ADME, microsome
[2] = Protein binding in human plasma; assay type: ADME, cell-free; settings: read-out: PPB (converted)
[3] = Protein binding in mouse plasma; assay type: ADME, cell-free; settings: read-out: PPB (converted)
[4] = Protein binding in rat plasma; assay type: ADME, cell-free; settings: read-out: PPB (converted)
[5] = Half life in mouse at 14.6 mg/kg, po by LC-MS/MS analysis; assay type: ADME, organism-based; settings: in vivo
[6] = AUClast in mouse at 14.6 mg/kg, po by LC-MS/MS analysis; assay type: ADME, organism-based; design: dose 14.6 mg/kg, route oral, time 0 - last; settings: in vivo
[7] = Half life in rat at 2 mg/kg, iv by LC-MS/MS analysis; assay type: ADME, organism-based; settings: in vivo
[8] = Volume of distribution at steady state in rat at 2 mg/kg, iv by LC-MS/MS analysis; assay type: ADME, organism-based; settings: in vivo, read-out: Vdss
[9] = Half life in rat at 10 mg/kg, po by LC-MS/MS analysis; assay type: ADME, organism-based; settings: in vivo
[10] = AUClast in rat at 10 mg/kg, po by LC-MS/MS analysis; assay type: ADME, organism-based; design: dose 10 mg/kg, time 0 - last, route oral; settings: in vivo
[11] = Oral bioavailability in rat at 10 mg/kg by LC-MS/MS analysis; assay type: ADME, organism-based; settings: in vivo
[12] = Half life in dog at 1 mg/kg, iv by LC-MS/MS analysis; assay type: ADME, organism-based, Canis lupus familiaris; settings: in vivo
[13] = Clearance in dog at 1 mg/kg, iv by LC-MS/MS analysis; assay type: ADME, organism-based, Canis lupus familiaris; settings: in vivo
[14] = Volume of distribution at steady state in dog at 1 mg/kg, iv by LC-MS/MS analysis; assay type: ADME, organism-based, Canis lupus familiaris; settings: in vivo, read-out: Vdss
[15] = Half life in dog at 5 mg/kg, po by LC-MS/MS analysis; assay type: ADME, organism-based, Canis lupus familiaris; settings: in vivo
[16] = Cmax in dog at 5 mg/kg, po by LC-MS/MS analysis; assay type: ADME, organism-based, Canis lupus familiaris; design: dose 5 mg/kg, route oral; settings: in vivo
[17] = AUClast in dog at 5 mg/kg, po by LC-MS/MS analysis; assay type: ADME, organism-based, Canis lupus familiaris; design: dose 5 mg/kg, route oral, time 0 - last; settings: in vivo
[18] = target: T1, Free fatty acid receptor 4 (Rattus norvegicus, UniProt Q2AC31); test: Agonist activity at recombinant rat GPR120 expressed in HEK293 cells; assay type: functional, cell-based
T1 sequence (Q2AC31 whole entry): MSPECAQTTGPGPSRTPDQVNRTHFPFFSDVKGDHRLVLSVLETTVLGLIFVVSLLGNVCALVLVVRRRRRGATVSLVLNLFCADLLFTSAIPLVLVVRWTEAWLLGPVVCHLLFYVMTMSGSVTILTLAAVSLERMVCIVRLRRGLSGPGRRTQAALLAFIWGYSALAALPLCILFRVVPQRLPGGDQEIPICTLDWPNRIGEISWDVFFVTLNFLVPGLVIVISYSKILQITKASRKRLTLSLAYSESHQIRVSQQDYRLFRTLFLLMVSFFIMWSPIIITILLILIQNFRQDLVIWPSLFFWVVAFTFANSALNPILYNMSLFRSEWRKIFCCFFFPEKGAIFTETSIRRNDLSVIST

[19] = target: 5-hydroxytryptamine receptor 5A (Homo sapiens) (UniProt P47898); test: Displacement of […] from recombinant human 5-HT5A at 10 uM after 60 mins by scintillation counting method relative to control
Chain of 5-hydroxytryptamine receptor 5A (Homo sapiens) (P47898 whole entry): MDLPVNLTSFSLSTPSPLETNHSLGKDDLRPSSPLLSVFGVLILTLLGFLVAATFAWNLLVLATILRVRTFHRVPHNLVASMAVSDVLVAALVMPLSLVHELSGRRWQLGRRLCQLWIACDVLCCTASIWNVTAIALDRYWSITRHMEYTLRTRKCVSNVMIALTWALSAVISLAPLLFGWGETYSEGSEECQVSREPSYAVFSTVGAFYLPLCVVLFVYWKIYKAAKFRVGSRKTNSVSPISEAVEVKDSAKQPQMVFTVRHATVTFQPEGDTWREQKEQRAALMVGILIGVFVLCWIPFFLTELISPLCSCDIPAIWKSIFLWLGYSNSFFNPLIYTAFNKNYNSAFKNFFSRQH

[20] = target: Sodium-dependent noradrenaline transporter (Homo sapiens) (UniProt P23975); test: Displacement of [3H]nisoxetine from recombinant human norepinephrine transporter at 10 uM after 120 mins by scintillation counting method relative to control
Chain of Sodium-dependent noradrenaline transporter (Homo sapiens) (P23975 whole entry): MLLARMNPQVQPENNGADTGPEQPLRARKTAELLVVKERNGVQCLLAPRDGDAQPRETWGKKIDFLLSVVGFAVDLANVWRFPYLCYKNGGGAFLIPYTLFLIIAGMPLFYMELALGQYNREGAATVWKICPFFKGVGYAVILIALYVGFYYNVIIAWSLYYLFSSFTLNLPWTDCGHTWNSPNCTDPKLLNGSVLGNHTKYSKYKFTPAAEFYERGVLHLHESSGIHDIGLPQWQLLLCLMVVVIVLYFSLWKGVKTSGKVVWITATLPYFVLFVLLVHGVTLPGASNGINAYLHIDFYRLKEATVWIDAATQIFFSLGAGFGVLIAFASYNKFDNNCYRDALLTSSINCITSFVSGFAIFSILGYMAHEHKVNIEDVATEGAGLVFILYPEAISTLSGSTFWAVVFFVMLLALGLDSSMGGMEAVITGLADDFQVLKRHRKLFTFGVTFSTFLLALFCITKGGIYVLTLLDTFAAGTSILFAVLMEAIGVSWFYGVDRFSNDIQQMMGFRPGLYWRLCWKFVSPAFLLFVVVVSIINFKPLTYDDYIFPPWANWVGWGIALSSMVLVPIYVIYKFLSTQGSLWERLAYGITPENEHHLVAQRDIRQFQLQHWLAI

Rattus norvegicus = species: Rattus norvegicus; test: Displacement of [35S]TBPS from rat GABA-gated chloride channel at 10 uM after 120 mins by scintillation counting method
Cavia porcellus [21] = test: Cardiotoxicity in guinea pig assessed as effect on QRS interval at 22.4 mg/kg; assay type: toxicity, organism-based; settings: in vivo
Cavia porcellus [22] = test: Cardiotoxicity in guinea pig assessed as effect on QTcB interval at 22.4 mg/kg; assay type: toxicity, organism-based; settings: in vivo
Cavia porcellus [23] = test: Cardiotoxicity in guinea pig assessed as effect on heart rate at 22.4 mg/kg; assay type: toxicity, organism-based; settings: in vivo
Cavia porcellus [24] = test: Cardiotoxicity in guinea pig assessed as effect on body temperature at 22.4 mg/kg; assay type: toxicity, organism-based; settings: in vivo
[25] = Cmax in guinea pig at 22.4 mg/kg; assay type: ADME, organism-based, Cavia porcellus; design: dose 22.4 mg/kg; settings: in vivo
Mus musculus [26] = test: Antidiabetic activity in po dosed diet-induced obese C57Bl/6 mouse model assessed as decrease in plasma glucose AUC administered 30 mins prior to glucose challenge measured up to 90 mins post dose by OGTT; assay type: functional, organism-based
In short: (§1)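 Diet-induced obese mice dosed orally at 0.1–3.0 mg/kg 30 min before an oral glucose load (time 0). Glucose followed from 30 min pre-glucose to 90 min post-glucose. Saxagliptin 1 mg/kg was the positive control.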

Mus musculus [27] = test: Antidiabetic activity in diet-induced obese C57Bl/6 mouse model assessed as change in plasma glucose AUC at 0.1 mg/kg, po administered 30 mins prior to glucose challenge measured up to 90 mins post dose by OGTT; assay type: functional; in short: as §1
Mus musculus [28] = test: Antidiabetic activity in diet-induced obese C57Bl/6 mouse model assessed as change in plasma glucose AUC at 0.3 mg/kg, po administered 30 mins prior to glucose challenge measured up to 90 mins post dose by OGTT; assay type: functional; in short: as §1
Mus musculus [29] = test: Antiobesity activity in diet-induced obesity C57Bl6/J mouse model assessed as basal glucose level in plasma at 10 mg/kg qd for 15 days measured on day 15 post 6 hrs fasting (reference value: 187 +/- 24 mg/dL); assay type: functional
Mus musculus [30] = test: Antiobesity activity in diet-induced obesity C57Bl6/J mouse model assessed as final glucose level in plasma at 10 mg/kg qd for 15 days measured on day 15 post 6 hrs fasting (reference value: 184 +/- 30 mg/dL); assay type: functional
Mus musculus [31] = test: Antiobesity activity in diet-induced obesity C57Bl6/J mouse model assessed as final glucose level in plasma at 10 mg/kg bid for 15 days measured on day 15 post 6 hrs fasting (reference value: 184 +/- 30 mg/dL); assay type: functional
Mus musculus [32] = test: Antiobesity activity in diet-induced obesity C57Bl6/J mouse model assessed as final glucose level in plasma at 30 mg/kg qd for 15 days measured on day 15 post 6 hrs fasting (reference value: 184 +/- 30 mg/dL); assay type: functional
Mus musculus [33] = test: Antiobesity activity in diet-induced obesity C57Bl6/J mouse model assessed as reduction in body weight at 30 mg/kg qd for 15 days measured on day 15 post 6 hrs fasting relative to control; assay type: functional; design: scale not given: the % may be the effect or the level left
Mus musculus [34] = test: Antiobesity activity in diet-induced obesity C57Bl6/J mouse model assessed as basal insulin level in plasma at 10 mg/kg qd for 15 days measured on day 15 post 6 hrs fasting (reference value: 16959 +/- 4943 pg/ml); assay type: functional
Mus musculus [35] = test: Antiobesity activity in diet-induced obesity C57Bl6/J mouse model assessed as final insulin level in plasma at 10 mg/kg qd for 15 days measured on day 15 post 6 hrs fasting (reference value: 7304 +/- 2967 pg/ml); assay type: functional
Mus musculus [36] = test: Antiobesity activity in diet-induced obesity C57Bl6/J mouse model assessed as final insulin level in plasma at 10 mg/kg bid for 15 days measured on day 15 post 6 hrs fasting (reference value: 7304 +/- 2967 pg/ml); assay type: functional
Mus musculus [37] = test: Antiobesity activity in diet-induced obesity C57Bl6/J mouse model assessed as change in plasma insulin level at 30 mg/kg qd for 15 days measured on day 15 post 6 hrs fasting; assay type: functional

Chain of Cytochrome P450 2D6 (P10635 whole entry): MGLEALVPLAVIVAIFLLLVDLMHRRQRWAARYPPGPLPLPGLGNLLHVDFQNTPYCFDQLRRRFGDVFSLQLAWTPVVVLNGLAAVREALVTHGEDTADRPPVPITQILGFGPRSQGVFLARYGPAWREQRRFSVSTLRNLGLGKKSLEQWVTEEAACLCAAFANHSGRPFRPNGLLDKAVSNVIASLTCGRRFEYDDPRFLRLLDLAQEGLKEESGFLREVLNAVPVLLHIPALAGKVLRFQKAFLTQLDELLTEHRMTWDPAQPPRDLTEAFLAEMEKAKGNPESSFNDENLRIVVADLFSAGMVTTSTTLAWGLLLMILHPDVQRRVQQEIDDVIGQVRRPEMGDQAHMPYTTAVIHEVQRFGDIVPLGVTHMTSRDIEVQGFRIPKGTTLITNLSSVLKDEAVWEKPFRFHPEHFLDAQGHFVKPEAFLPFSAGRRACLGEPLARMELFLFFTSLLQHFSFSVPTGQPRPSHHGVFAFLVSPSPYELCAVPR

## O=C(O)CCc1cc(F)c(OCc2c(C(F)(F)F)ccn2-c2ccc(Cl)cc2)c(F)c1
Cytochrome P450 2D6
  INH: > 10 µM
[1]
  half-life: 2.58 h
[2]
  fraction unbound: 0.0008
[3]
  fraction unbound: 0.0037
[4]
  fraction unbound: 0.0017
[5]
  half-life: 3.45 h
[6]
  AUC(0-t): 81700 ng·h/mL
[7]
  half-life: 1.64 h
[8]
  Vd: 0.42 L/kg
[9]
  half-life: 2.87 h
[10]
  AUC(0-t): 60900 ng·h/mL
[11]
  bioavailability: 116%
[12]
  half-life: 4.72 h
[13]
  clearance: 2.45 mL/min/kg
[14]
  Vd: 0.52 L/kg
[15]
  half-life: 4.37 h
[16]
  Cmax: 8.92 µg/mL
[17]
  AUC(0-t): 47900 ng·h/mL
[18]
  EC50: 713 nM
[19]
  inhibition: 58%
[20]
  inhibition: 51%
Rattus norvegicus
  inhibition: 66%
Cavia porcellus [21]
  Activity: Non-Toxic
Cavia porcellus [22]
  Activity: Non-Toxic
Cavia porcellus [23]
  Activity: Non-Toxic
Cavia porcellus [24]
  Activity: Non-Toxic
[25]
  Cmax: 105 µg/mL
Mus musculus [26]
  Activity: Dose-dependent effect
Mus musculus [27]
  Activity: 8%
Mus musculus [28]
  Activity: -9%
Mus musculus [29]
  Activity: 202 mg/dL
Mus musculus [30]
  Activity: 163 mg/dL
Mus musculus [31]
  Activity: 170 mg/dL
Mus musculus [32]
  Activity: 151 mg/dL
Mus musculus [33]
  Activity: 4.6%
Mus musculus [34]
  Activity: 17395 pg/mL
Mus musculus [35]
  Activity: 7756 pg/mL
Mus musculus [36]
  Activity: 6225 pg/mL
Mus musculus [37]
  Activity: -3450 pg/mL

From ChEMBL document CHEMBL4184291, “Discovery of N-arylpyrroles as agonists of GPR120 for the treatment of type II diabetes” (Bioorg Med Chem Lett, 2018)
